The structures appear in SMILES notation.

The nature of this series: Toxicity liver stage against HepG2, at 10uM. It counts as cell-based. Further details: test concentration 10 uM, cell line HepG2-A16-CD81EGFP. The settings on record: human, HepG2-A16-CD81EGFP cells; read-out: INHIBITION
The method in brief: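 Uninfected HepG2-A16-CD81EGFP cells, 3 × 10^3 per well, 1536-well, plated on prespotted compound at 10 μM final, parasite-free screening media added to match infected plates; puromycin 10 μM positive, DMSO 0.5% negative; run in parallel with 48 h PbLuc assay at 37 °C, 5% CO2; viability by CellTiter-Glo luminescence, normalized to controls.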
`CN1CCCC(c2cccc(-c3cccc(F)c3)n2)C1` (stereo unspecified): the cytotoxicity at 10 µM is -2.4%.
In the case of `COCCC(=O)N1CCCC(c2n[nH]cc2C)C1` (stereo unspecified), the cytotoxicity at 10 µM is -1.75%.
`O=C1CN(Cc2ccc3ccccc3n2)CCN1C1CCCC1`: the cytotoxicity at 10 µM is -3.45%.
Under `CCN(CC)C(=O)CCNC(=O)c1c[nH]c2ccc(OC)cc12` stands 1.86%; under `O=C(CC1COCCN1C(=O)c1cscn1)c1ccccc1` (stereo unspecified), 6.24%.
Under `Cc1cc(CC(=O)NCC(O)COc2ccc(F)c(F)c2)no1` (stereo unspecified) stands -5.03%; under `Cc1cccc(CN2CCC(NCC3CNc4cc(C)nn4C3)CC2)c1` (stereo unspecified), 7.36%; under `Cc1cnn(CC2CC2)c1NC(=O)c1cccnc1O`, 6.62%.
Under `CC(c1nnc(-c2ccccc2)o1)N1CCc2cncnc2C1` (stereo unspecified) stands 8.59%; under `COc1ccc(CC2CCCN2CCCC#N)cc1` (stereo unspecified), -54.7%; under `CC(O)CNC(=O)NCCCN1CCN(c2ncccn2)CC1` (stereo unspecified), -48.8%.
For `O=C(O)C1(n2cccn2)CCN(Cc2nc(-c3ccccc3)no2)CC1`, the cytotoxicity at 10 µM came out at 6.74%.
Under `C[C@@H](N)C(=O)N1CCC(c2[nH]ncc2-c2ccccc2)CC1` stands -3.81%; under `CCOCCn1c(=O)n(Cc2ccc(F)cc2)c2ncc(C(=O)O)cc21`, 0.902%; under `CC(C)C(=O)NCCNc1nccc(-c2cc(C(=O)O)ccn2)n1`, -24%.
Under `CCn1cnnc1CNC(=O)N1CCN(c2ccc(OC)cc2)CC1` stands -1.62%.
In the case of `CCn1cnnc1CNC(=O)N1CCN(c2ccccc2O)CC1`, the cytotoxicity at 10 µM was -1.47%.
`Cc1noc(C)c1CN(Cc1cccs1)C1CCS(=O)(=O)C1` (stereo unspecified): the cytotoxicity at 10 µM was -0.375%.
Under `Cc1oc(-c2cccs2)nc1C(=O)N1CCCC1Cn1cccn1` (stereo unspecified) stands -7.22%; under `CCCc1n[nH]c(C2CN(C(=O)c3cncnc3C)CCO2)n1` (stereo unspecified), -12.9%; under `CC(C)c1nn(C)c(N(C)C)c1CNCCC(=O)NC1CCCCC1`, -2.89%.
With `CC1CN(C)CCN1CC(=O)NCCOc1ccc(Cl)cc1` (stereo unspecified), the cytotoxicity at 10 µM was -8.69%.
Under `Cn1ccc(C(=O)N2CCN(c3ccccn3)CC2)cc1=O` stands -9.43%.
Consider `O=C(CCOc1ccccc1F)N1CCCC(n2cncn2)C1` (stereo unspecified), for which the cytotoxicity at 10 µM was -1.22%.
Under `Cc1ccccc1OCCCC(=O)N1CCCC(n2cncn2)C1` (stereo unspecified) stands -4.36%; under `O=C(c1cccnc1N1CCOCC1)N1CCCC(n2cncn2)C1` (stereo unspecified), -3.37%.
Under `O=C(Nc1cn[nH]c1)c1ccncc1` stands -6.01%; under `CN(Cc1ccncc1)C(=O)NC1CCCN(c2ncccn2)C1` (stereo unspecified), -14%.
Under `O=C(c1cnc2c(cnn2C2CCCC2)c1)N1CCCSCC1` stands -9.3%.
For the compound `CCc1nccn1CC1CCCN1S(=O)(=O)Cc1ccccc1` (stereo unspecified), the cytotoxicity at 10 µM is -13.4%.
Under `O=C(c1ccnc(-n2ccnc2)c1)N1CCCC(n2cccn2)C1` (stereo unspecified) stands 1.21%; under `COCCNC(=O)CN1CCCC1c1c(C)nn(C)c1Cl` (stereo unspecified), -0.185%; under `c1ncn(CC2CN(CCCOc3ccc4c(c3)OCO4)CCO2)n1` (stereo unspecified), -1.85%.
Under `Cc1ccc(N2CCCC(NCc3sccc3C)C2)nn1` (stereo unspecified) stands -3.8%; under `CCc1nccn1C1CCCN(C(=O)c2cccc3c2OCO3)C1` (stereo unspecified), -8.87%.
Under `O=C(NCCNc1ncccn1)C1CC(=O)N(CC2CC2)C1` (stereo unspecified) stands -14%; under `Cc1cnc(C(=O)NC(COCC(C)C)c2ccco2)cn1` (stereo unspecified), -19.6%; under `Cc1cc(C)n(C2CCCN(C(=O)c3c(C)c(C)n[nH]c3=O)C2)n1` (stereo unspecified), 3.18%.
Regarding `COc1ccccc1CNC(=O)N1CCCC(NS(C)(=O)=O)C1` (stereo unspecified), the cytotoxicity at 10 µM was 5.05%.
As for `COc1nc2cc(C)ccc2cc1CN(C)Cc1cc(C)[nH]n1`, the cytotoxicity at 10 µM was found to be 4.3%.
Under `NC(=O)C1CNCCN1C(=O)COc1ccccc1` (stereo unspecified) stands 1.6%.
